According to ChEMBL document CHEMBL1944618, “Synthesis and antifungal activity of a new series of 2-(1H-imidazol-1-yl)-1-phenylethanol derivatives” (Eur J Med Chem, 2012):
≈ marks a conversion by molar mass, not a printed value.

What was measured:
Candida albicans [1] = experiment: Antifungal activity against Candida albicans ATCC 10231 after 48 hrs by M27-A3 CLSI method; type: functional; settings: ATCC 10231, 48 h
Outline: (§1)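 Broth microdilution in RPMI 1640, two-fold serial dilutions, final test range 0.125–64 µg mL-1 (fluconazole reference 0.0078–128 µg mL-1). Inoculum 1.0×10^3–1.5×10^3 cells mL-1 from yeasts grown 24 h at 35 °C on Sabouraud dextrose agar. Incubation 35 °C, read at 48 h. MIC = lowest concentration giving >50% turbidity decrease versus growth control. Run three times in triplicate. C. parapsilosis ATCC22019 served as QC.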

[2] = Selectivity index, ratio of CC50 for human U937 cells to MIC for Candida Sp.; type: functional, U-937
Outline: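 SI = CC50 from the 48 h U937 MTT assay divided by the mean MIC across all Candida species. That MIC comes from CLSI M27-A3 broth microdilution in RPMI 1640, 35 °C, read at 48 h.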

Pichia kudriavzevii [3] = experiment: Antifungal activity against Candida krusei DSM 6128 after 48 hrs by M27-A3 CLSI method; type: functional; settings: DSM 6128, 48 h; outline: as §1
Pichia kudriavzevii [4] = experiment: Antifungal activity against Candida krusei PMC 0613 after 48 hrs by M27-A3 CLSI method; type: functional; outline: as §1
Candida = experiment: Antifungal activity against Candida sp. after 48 hrs by M27-A3 CLSI method; type: functional; outline: as §1
Candida parapsilosis [5] = experiment: Antifungal activity against Candida parapsilosis ATCC 22019 after 48 hrs by M27-A3 CLSI method; type: functional; settings: Lodderomyces parapsilosis, ATCC 22019, 48 h; outline: as §1
Candida tropicalis [6] = experiment: Antifungal activity against Candida tropicalis after 48 hrs by M27-A3 CLSI method; type: functional; outline: as §1
Candida parapsilosis [7] = experiment: Antifungal activity against Candida parapsilosis after 48 hrs by M27-A3 CLSI method; type: functional; settings: Lodderomyces parapsilosis; outline: as §1
[8] = Cytotoxicity against human U937 cells after 48 hrs by MTT assay; type: cell-based, U-937
Outline: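 U937 human monocytic cells, 2×10^4 per well, in phenol-red-free RPMI 1640 with 10% FBS, L-glutamine, penicillin and streptomycin. Exposed 48 h at 37 °C, 5% CO2, to compounds dissolved in DMSO at final 8–128 µg mL-1, at least five concentrations, each in three replicates. MTT added for 3–4 h, crystals dissolved, OD read at 570 nm. CC50 taken against DMSO-only control. Means ± SD from three independent experiments.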

Candida albicans [9] = experiment: Antifungal activity against Candida albicans ATCC 3153 after 48 hrs by M27-A3 CLSI method; type: functional; settings: ATCC 3153, 48 h; outline: as §1
Pichia kudriavzevii [10] = experiment: Ratio MIC for fluconazole to compound for Candida krusei after 48 hrs by M27-A3 CLSI method; type: functional
Pichia kudriavzevii [11] = experiment: Antifungal activity against Candida krusei after 48 hrs by M27-A3 CLSI method; type: functional; outline: as §1
Candida tropicalis [12] = experiment: Antifungal activity against Candida tropicalis DSM11953 after 48 hrs by M27-A3 CLSI method
Candida albicans [13] = experiment: Antifungal activity against Candida albicans ATCC 24433 after 48 hrs by M27-A3 CLSI method; type: functional; outline: as §1
Candida albicans [14] = experiment: Antifungal activity against Candida albicans ATCC 76615 after 48 hrs by M27-A3 CLSI method; type: functional; settings: ATCC 76615, 48 h; outline: as §1
Nakaseomyces glabratus [15] = experiment: Antifungal activity against Candida glabrata PMC 0805 after 48 hrs by M27-A3 CLSI method; type: functional; settings: PMC 0805, 48 h; outline: as §1
Candida tropicalis [16] = experiment: Antifungal activity against Candida tropicalis DSM 11953 after 48 hrs by M27-A3 CLSI method; type: functional; settings: DSM 11953, 48 h; outline: as §1
Candida albicans [17] = experiment: Antifungal activity against Candida albicans after 48 hrs by M27-A3 CLSI method; type: functional; outline: as §1
Candida parapsilosis [18] = experiment: Antifungal activity against Candida parapsilosis DSM 11224 after 48 hrs by M27-A3 CLSI method; type: functional; outline: as §1
Nakaseomyces glabratus [19] = experiment: Antifungal activity against Candida glabrata after 48 hrs by M27-A3 CLSI method; type: functional; outline: as §1
Candida tropicalis [20] = experiment: Antifungal activity against Candida tropicalis PMC 0910 after 48 hrs by M27-A3 CLSI method; type: functional; settings: PMC 0910, 48 h; outline: as §1
Pichia kudriavzevii [21] = experiment: Ratio MIC for fluconazole to compound for Candida krusei PMC0613 after 48 hrs by M27-A3 CLSI method
Pichia kudriavzevii [22] = experiment: Ratio MIC for fluconazole to compound for Candida krusei PMC 0613 after 48 hrs by M27-A3 CLSI method; type: functional

Row | SMILES | MIC (Candida albicans [1]) [µg/mL] | MIC (Pichia kudriavzevii [3]) [µg/mL] | MIC (Pichia kudriavzevii [4]) [µg/mL] | MIC (Candida) [µg/mL] | MIC50 (Candida) [µg/mL] | MIC90 (Candida) [µg/mL] | MIC (Candida parapsilosis [5]) [µg/mL] | MIC (Candida tropicalis [6]) [µg/mL] | MIC (Candida parapsilosis [7]) [µg/mL] | MIC (Candida albicans [9]) [µg/mL] | MIC (Pichia kudriavzevii [11]) [µg/mL] | MIC (Candida tropicalis [12]) [µg/mL] | MIC (Candida albicans [13]) [µg/mL] | MIC (Candida albicans [14]) [µg/mL] | MIC (Nakaseomyces glabratus [15]) [µg/mL] | MIC (Candida tropicalis [16]) [µg/mL] | MIC (Candida parapsilosis [18]) [µg/mL] | Selectivity Index [2] | CC50 at 48 h [8] [µg/mL] | Ratio (Pichia kudriavzevii [10]) | further results
1 | O=C(OC(Cn1ccnc1)c1ccccc1)c1ccc(-c2ccccc2)cc1 (racemic) | 1 (≈ 2.71 µM) | 2 (≈ 5.43 µM) | 0.67 (≈ 1.82 µM) | 2.1 (≈ 5.7 µM) | 0.5 (≈ 1.36 µM) | 4 (≈ 10.9 µM) | 2 (≈ 5.43 µM) | 0.5 (≈ 1.36 µM) | 0.7 (≈ 1.9 µM) | 0.25 (≈ 0.679 µM) | 4.7 (≈ 12.8 µM) | 0.58 (≈ 1.57 µM) | 0.37 (≈ 1 µM) | 4 (≈ 10.9 µM) | 4 (≈ 10.9 µM) | 0.25 (≈ 0.679 µM) | 0.33 (≈ 0.896 µM) | >44.1 | > 128 | 5 | MIC (Candida albicans [17]): 3.7 µg/mL (≈ 10 µM); MIC50 (Candida albicans [17]): 1 µg/mL (≈ 2.71 µM); MIC90 (Candida albicans [17]): 8 µg/mL (≈ 21.7 µM); MIC (Nakaseomyces glabratus [19]): 4 µg/mL (≈ 10.9 µM)
2 | O=C(OC(Cn1ccnc1)c1ccc(Cl)cc1)c1ccc(-c2ccccc2)cc1 (racemic) | 1 (≈ 2.48 µM) | 4 (≈ 9.93 µM) |  | 1.9 (≈ 4.72 µM) | 1 (≈ 2.48 µM) | 4 (≈ 9.93 µM) | 1 (≈ 2.48 µM) | 0.89 (≈ 2.21 µM) | 1.05 (≈ 2.61 µM) | 0.125 (≈ 0.31 µM) | 3.7 (≈ 9.18 µM) |  |  | 4 (≈ 9.93 µM) | 1 (≈ 2.48 µM) | 0.125 (≈ 0.31 µM) |  | 49.1 | 88.3 (≈ 219 µM) | 7 | MIC (Candida tropicalis [20]): 1 µg/mL (≈ 2.48 µM); MIC (Pichia kudriavzevii [4]; Pichia kudriavzevii, PMC 0613, 48 h, read-out: MIC): 1 µg/mL (≈ 2.48 µM); MIC (Candida albicans [13]; Candida albicans, ATCC 24433, 48 h, read-out: MIC): 0.25 µg/mL (≈ 0.621 µM); MIC (Candida albicans [17]): 1.7 µg/mL (≈ 4.22 µM); MIC50 (Candida albicans [17]): 1 µg/mL (≈ 2.48 µM); MIC90 (Candida albicans [17]): 4 µg/mL (≈ 9.93 µM); MIC (Candida parapsilosis [18]; Lodderomyces parapsilosis, DSM 11224, 48 h, read-out: MIC): 0.25 µg/mL (≈ 0.621 µM); MIC (Nakaseomyces glabratus [19]): 1 µg/mL (≈ 2.48 µM)

Further lines, with some results ahead:

Row | MIC (Candida albicans [1]) [µg/mL] | MIC (Pichia kudriavzevii [3]) [µg/mL] | MIC (Pichia kudriavzevii [4]) [µg/mL] | MIC (Candida) [µg/mL] | MIC50 (Candida) [µg/mL] | MIC90 (Candida) [µg/mL] | MIC (Candida parapsilosis [5]) [µg/mL] | MIC (Candida tropicalis [6]) [µg/mL] | MIC (Candida parapsilosis [7]) [µg/mL] | MIC (Candida albicans [9]) [µg/mL] | MIC (Pichia kudriavzevii [11]) [µg/mL] | MIC (Candida tropicalis [12]) [µg/mL] | MIC (Candida albicans [13]) [µg/mL] | MIC (Candida albicans [14]) [µg/mL] | MIC (Nakaseomyces glabratus [15]) [µg/mL] | MIC (Candida tropicalis [16]) [µg/mL] | MIC (Candida parapsilosis [18]) [µg/mL] | SMILES | Selectivity Index [2] | CC50 at 48 h [8] [µg/mL] | Ratio (Pichia kudriavzevii [10]) | further results
3 | 8 (≈ 20.7 µM) | 4 (≈ 10.4 µM) | 0.83 (≈ 2.15 µM) | 2.5 (≈ 6.47 µM) | 1 (≈ 2.59 µM) | 8 (≈ 20.7 µM) | 2 (≈ 5.18 µM) | 4.08 (≈ 10.6 µM) | 1.3 (≈ 3.36 µM) | 0.25 (≈ 0.647 µM) | 2.25 (≈ 5.82 µM) | 2.17 (≈ 5.62 µM) | 1.5 (≈ 3.88 µM) | 4 (≈ 10.4 µM) | 1 (≈ 2.59 µM) | 1 (≈ 2.59 µM) | 0.42 (≈ 1.09 µM) | O=C(OC(Cn1ccnc1)c1ccc(F)cc1)c1ccc(-c2ccccc2)cc1 (racemic) | 12 | 41.5 (≈ 107 µM) | 11 | MIC (Candida albicans [17]): 4.4 µg/mL (≈ 11.4 µM); MIC50 (Candida albicans [17]): 4 µg/mL (≈ 10.4 µM); MIC90 (Candida albicans [17]): 8 µg/mL (≈ 20.7 µM); MIC (Nakaseomyces glabratus [19]): 1 µg/mL (≈ 2.59 µM)
4 |  |  | 0.37 (≈ 1 µM) |  |  |  |  |  |  |  |  | 0.15 (≈ 0.407 µM) | 0.15 (≈ 0.407 µM) |  |  |  | 0.125 (≈ 0.339 µM) | O=C(OC(Cn1ccnc1)c1ccccc1)c1ccc(-c2ccccc2)cc1 (single isomer, unassigned; (-)) |  |  | 30 | Ratio (Pichia kudriavzevii [21]): 30; Ratio (Pichia kudriavzevii [22]): 30
5 |  |  | 0.125 (≈ 0.323 µM) |  |  |  |  |  |  |  |  | 0.27 (≈ 0.699 µM) | 0.125 (≈ 0.323 µM) |  |  |  | 0.08 (≈ 0.207 µM) | O=C(OC(Cn1ccnc1)c1ccc(F)cc1)c1ccc(-c2ccccc2)cc1 (single isomer, unassigned; (-)) |  |  | 90 | Ratio (Pichia kudriavzevii [21]): 90; Ratio (Pichia kudriavzevii [22]): 90
